Measured values taken from the RNAGym collection of RNA variant scans (doi:10.1126/science.aae0568).
Fewer inactive variants are shown than the library holds.

B1: tRNA (parent)
chain: GUUCCGUUGGCGUAAUGGUAACGCGUCUCCCUCCUAAGGAGAAGACUGCGGGUUCGAGUCCCGUACGGAACG

Variants of: B1
Test: yeast fitness relative to wild type (ratio to wild type); higher = fitter; tRNA-Arg(CCU), competitive growth, 37 C, YPD
How it was run: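 Genotype frequency changes were the basis for Darwinian fitness relative to wild type. The frequencies came from 100-nucleotide paired-end sequencing of gene amplicons from the start population and each end population of pooled yeast strains with tRNA-Arg(CCU) gene variants at the native locus. Competition ran in YPD at 37°C for 24 hours in six replicates, genotypes needed ≥ 100 starting reads, and estimates < 0.5 were set to 0.5.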

Row | Variant | yeast fitness
1 | A20G G25C C33U C49A U53A G67A | ≤ 0.5
2 | C5G U13G A20U A37G | 0.514
3 | U13C C27G U35G C49G A57C | ≤ 0.5
4 | A43U C60G A70C | 0.599
5 | U13A A15G C27U C62A G63A A70C | ≤ 0.5
6 | C27G C34U C49U C66G | ≤ 0.5
7 | C22G C29G C62U | ≤ 0.5
8 | G10C C27U U47G | 0.632
9 | C27A A37C C55G | ≤ 0.5
10 | A21U G25A C60U G68U | ≤ 0.5
11 | A14G U19A C55U | ≤ 0.5
12 | C33U C49G G52C | 0.501
13 | G10C C22U A70G | 0.513
14 | C33U C61U C66G | 0.543
15 | C4U U8A U16C A20U C29U A45C | ≤ 0.5
16 | G17A G23C C33G C46A C66A | ≤ 0.5
17 | C34U G41A | 0.606
18 | G12A A14G A15G C27U G38A G68C | ≤ 0.5
19 | A20C C30U G68A | ≤ 0.5
20 | G10A C11G C30G A57G G58A U59A | ≤ 0.5
21 | U16A A21C A45U C60U G67C | ≤ 0.5

Row | Variant | yeast fitness
22 | U8A A70U | 0.813
23 | U26C G56C A65G | ≤ 0.5
24 | U8C A15C | 0.848
25 | A21U A57U C60A G68C | ≤ 0.5
26 | U3G C4A A40U C62U G63C | ≤ 0.5
27 | C5G U13C G58C | 0.74
28 | C22G C27U C33A A36C A43G C55G | ≤ 0.5
29 | A15C G25C C29U U35C A43U A57C G58A | ≤ 0.5
30 | U3A C5U C31G A57G | ≤ 0.5
31 | C24U C62U | 0.976
32 | C22A C24G A36G G39C C55U | ≤ 0.5
33 | U19A G58A A69U | 1.2
34 | U2C C5A C24A | ≤ 0.5
35 | C4A G17A G18A G25A C55A | ≤ 0.5
36 | A20C C34G | 0.527
37 | G23A C29A C31U A42G A43C U54G | ≤ 0.5
38 | A20C C27U A37C A42G | 0.688
39 | C30A C34G | 0.682
40 | U8G C62U U64A G67C | 0.603
41 | G10A A14C C34U A42G | 0.65
42 | C46G C60A G67U | 0.536

Row | Variant | yeast fitness
43 | G6A C61A G67A | 0.547
44 | G17C A21C U28C C60A A65G | ≤ 0.5
45 | A20G G56C | 0.61
46 | C34G A40C A43U | ≤ 0.5
47 | G6C U19C C29U G38C U47C | ≤ 0.5
48 | G25C G39A G58C | 0.663
49 | U19C G48A G50A | 0.693
50 | G38A C62G | 0.648
51 | C31U A37G U47C G63A | ≤ 0.5
52 | U19A C27A A45C | 0.557
53 | U3G G18A U28A | 0.613
54 | U32C C33U A42U A57G | ≤ 0.5
55 | A15U A43G U59C | 0.53
56 | U7C A14G U19G C29G C49A G52C G63A | ≤ 0.5
57 | A15U A20U A45C A57G | ≤ 0.5
58 | C27G C29U C49U | ≤ 0.5
59 | U7A C22G C30U U32C A37G A70G | ≤ 0.5
60 | G12A G48A | 0.819
61 | A40G C62U C66A A70C | 0.563
62 | U13A C27U A37C C61U | ≤ 0.5
63 | C4A A21C C22U | 0.651

Row | Variant | yeast fitness
64 | U2C U16C C27G G68A | ≤ 0.5
65 | C22U C27G | 0.721
66 | C11G U26C | 0.569
67 | C33A G39C C49U U54A G68A | ≤ 0.5
68 | A14G A15C C30U G56C A69C | ≤ 0.5
69 | A20U C27U C61G | 0.647
70 | G9C G23A A40C G41A C55G | ≤ 0.5
71 | C24U A36G G63C | ≤ 0.5
72 | C4A G23C C31U A36C A43C G50C A70U | ≤ 0.5
73 | U13A C31A G44A A57G | ≤ 0.5
74 | C4U G44A G58A | 0.974
75 | C29A C49A A70G | ≤ 0.5
76 | U26A G44C A57C A69U | 0.653
77 | G6A G23C A37U A57G A65C | ≤ 0.5
78 | U2C G18A G25A C66U | ≤ 0.5
79 | C11U U16A | 0.819
80 | C11A U26G | 0.599
81 | A42G A57U | 0.714
82 | C30A A40C C46U C60U C66U | ≤ 0.5
83 | C22U G25C C33A | 0.552
